Experimental data published in publication PMC4767718 (Drugs in R&D, 2015).
Like-named read-outs stand apart in the source and are kept apart here.

What was measured:
[1] = cited from earlier work
[2] = type: in vivo, human; details: single 50 mg ECT; for half-life: human, plasma, oral, 50 mg, Mean t½ (SD)
Procedure, shortened: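 Randomized two-way crossover on day 1 of cycles 1 and 2. Fasted arm: ~10 h overnight fast. Fed arm: high-fat meal (54 g fat, 1036 calories) ~30 min predose, ≥75 % eaten. Tablet taken with 240 mL water, then no food for 4 h. Non-compartmental parameters. Ratio 90 % CIs from ANOVA on log data (patient random effect).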

[3] = Safety: drug-related adverse events graded by NCI-CTCAE version 3.0; type: in vivo, human
Procedure, shortened: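 Adverse events monitored throughout and graded by NCI-CTCAE v3.0, alongside regular hematology, clinical chemistry, vital signs and ECOG status. Single oral dose on day 1 of cycles 1–2. Then 40 mg twice daily on days 3–9 (50 mg allowed in cycle 2), followed by 14-day rest. Afterwards, 40 or 50 mg twice daily on days 1–7 of 21-day cycles.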

advanced solid tumors = test: Tumor response by RECIST version 1.1; type: in vivo, human
Procedure, shortened: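 RECIST 1.1 response assessed at baseline, end of cycles 2, 4 and 6, then every 3 cycles (9 weeks) until progression. Oral dosing 40 mg twice daily on days 3–9 of cycles 1–2 (escalation to 50 mg allowed in cycle 2). Afterwards, 40 or 50 mg twice daily on days 1–7 of 21-day cycles.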

[4] = acidic pH / acidic solution; cited from earlier work
[5] = dose range of 5–200 mg/day; earlier trials, no reference given; cited from earlier work
[6] = 24 patients, during the first two cycles
[7] = N = 24, all alisertib treatments

In the case of COc1cc2ncnc(Nc3ccc(F)c(Cl)c3)c2cc1OCCCN1CCOCC1 [gefitinib], the “Effect of food on systemic exposure” value [1] is listed as “unaffected by food”.
With COc1cc(Nc2ncc3c(n2)-c2ccc(Cl)cc2C(c2c(F)cccc2OC)=NC3)ccc1C(=O)O [Alisertib] the half-life ([2]; fasted state, n = 11) was 16.7 h, the half-life ([2]; fed state, n = 14) was 14.9 h and the “AUCtlast geometric mean ratio, fed versus fasted (90 % CI)” value [2] was 1.04 (0.80–1.34). For the same molecule, the “Cmax geometric mean ratio, fed versus fasted (90 % CI)” value [2] was 0.84 (0.66–1.06), the “Decrease in geometric mean Cmax after high-fat meal compared with fasted” value [2] was 16% and the “AUCinf geometric mean ratio, fed versus fasted (90 % CI)” value ([2]; n = 11) was 0.94 (0.68–1.32). For the same molecule, the “AUCinf geometric mean ratio, fed versus fasted (90 % CI)” value ([2]; n = 11, listed as alisertib) was 0.94, the “Geometric mean Cmax under fed conditions as % of that under fasted conditions” value ([2]; 90 % CI 66–106) was 84% and the “Geometric mean AUCinf under fed conditions as % of that under fasted conditions” value ([2]; 90 % CI 68–132 %) was 94%. For the same molecule, the “Discontinuation of treatment due to AEs” value ([3]; 24 patients) was “No patient discontinued treatment due to AEs”, the “Patients reporting at least one drug-related AE” value ([3]; 24 patients) was 96% and the “Patients with AEs considered serious and related to alisertib” value ([3]; 24 patients) was 13%. For the same molecule, the “Patients with drug-related grade 3/4 leukopenia” value ([3]; 24 patients) was 38%, the “Patients with drug-related grade 3/4 neutropenia” value ([3]; 24 patients) was 50% and the “Patients with drug-related grade 3/4 thrombocytopenia” value ([3]; 24 patients) was 21%. For the same molecule, the “Patients with drug-related grade 3 or higher AEs” value ([3]; 24 patients) was 67%, the “Patients with drug-related alopecia” value ([3]; 24 patients, any grade) was 50% and the “Patients with drug-related diarrhea” value ([3]; 24 patients, any grade) was 25%. For the same molecule, the “Patients with drug-related fatigue” value ([3]; 24 patients, any grade) was 21%, the “Patients with drug-related nausea” value ([3]; 24 patients, any grade) was 21% and the “Serious related grade 3/4 febrile neutropenia” value [3, 6] was 2 n. For the same molecule, the “Serious related grade 3 neutropenia” value [3, 6] was 1 n, the “Drug-related AST increased, all grades” value [3, 7] was 3 (13) n (%) and the “Drug-related AST increased, grade ≥3” value [3, 7] was 0 n (%). For the same molecule, the “Drug-related alopecia, all grades” value [3, 7] was 12 (50) n (%), the “Drug-related alopecia, grade ≥3” value [3, 7] was 0 n (%) and the “Drug-related anemia, all grades” value [3, 7] was 7 (29) n (%). The “Drug-related anemia, grade ≥3” value [3, 7] was 3 (13) n (%), the “Drug-related anorexia, all grades” value [3, 7] was 4 (17) n (%) and the “Drug-related anorexia, grade ≥3” value [3, 7] was 0 n (%). The “Drug-related diarrhea, all grades” value [3, 7] was 6 (25) n (%), the “Drug-related diarrhea, grade ≥3” value [3, 7] was 1 (4) n (%) and the “Drug-related fatigue, all grades” value [3, 7] was 5 (21) n (%). For the same molecule, the “Drug-related fatigue, grade ≥3” value [3, 7] was 1 (4) n (%), the “Drug-related febrile neutropenia, all grades” value [3, 7] was 2 (8) n (%) and the “Drug-related febrile neutropenia, grade ≥3” value [3, 7] was 2 (8) n (%). The “Drug-related leukopenia, all grades” value [3, 7] was 13 (54) n (%), the “Drug-related leukopenia, grade ≥3” value [3, 7] was 9 (38) n (%) and the “Drug-related nausea, all grades” value [3, 7] was 5 (21) n (%). For the same molecule, the “Drug-related nausea, grade ≥3” value [3, 7] was 0 n (%), the “Drug-related neutropenia, all grades” value [3, 7] was 17 (71) n (%) and the “Drug-related neutropenia, grade ≥3” value [3, 7] was 12 (50) n (%). The “Drug-related stomatitis, all grades” value [3, 7] was 4 (17) n (%), the “Drug-related stomatitis, grade ≥3” value [3, 7] was 0 n (%) and the “Drug-related thrombocytopenia, all grades” value [3, 7] was 7 (29) n (%). The “Drug-related thrombocytopenia, grade ≥3” value [3, 7] was 5 (21) n (%), the “Patients with best response of stable disease” value (advanced solid tumors; 24 patients evaluable, alisertib 40 to 50 mg twice daily) was 50% and the “Patients with stable disease lasting more than 3 months” value (advanced solid tumors; of 12 patients with stable disease) was “seven”. For the same molecule, the Solubility [4] was “reduced” and the “Pharmacokinetics, dose linearity” value [5] was “linear”.
For Cc1nc(Nc2ncc(C(=O)Nc3c(C)cccc3Cl)s2)cc(N2CCN(CCO)CC2)n1 [dasatinib], the “Increase in the mean AUC after a high-fat meal” value ([1]; 100 mg dose following a high-fat meal (30 min)) is given as 14%.
For CS(=O)(=O)CCNCc1ccc(-c2ccc3ncnc(Nc4ccc(OCc5cccc(F)c5)c(Cl)c4)c3c2)o1 [Lapatinib], the “AUC increase when administered with food” value ([1]; low-fat meal) is listed as “approximately three”.
For C#Cc1cccc(Nc2ncnc3cc(OCCOC)c(OCCOC)cc23)c1 [erlotinib], the “Change of systemic exposure under fed compared with fasted conditions” value ([1]; single-dose crossover study) is listed as “approximately doubled”.
